Experimental data collected from several papers.
Lines come from different studies, so protocols differ.

Compound | tested on | assay | system | setting | quantity | value
N=c1c2c(-c3ccccc3)c(-c3ccccc3)n(Cc3ccccc3)c2ncn1[C@H]1CC[C@H](O)CC1 | – | – | male cynomolgus monkey, plasma | intravenous, 0.5 mg/kg, single dose | clearance | 0.6 mL/min/kg
O=[N+]([O-])c1ccc(Oc2cccc3cccnc23)c([N+](=O)[O-])c1 | WI-38 | cell growth or viability, MTT | – | 48 h | CC50 | 243 µM
O=C(Nc1ncc([N+](=O)[O-])s1)c1ccccc1O | RPE | cell growth or viability | – | 48 h | CC50 | ≥ 30 µM
CCC[C@@](N)(CO)CCc1ccc(OCCCCCC(C)C)cc1 | – | – | dog, plasma | intravenous, 0.25 mg/kg | C0 | 36 nM
O=c1c(O[C@@H]2O[C@H](CO)[C@@H](O)[C@H](O)[C@H]2O)c(-c2ccc(O)cc2)oc2cc(O)cc(O)c12 | WI-38 | cell growth or viability, WST-1 | – | – | IC50 | 113 µM
O=C1Nc2c(C(F)(F)F)cccc2[C@@]1(c1ccc(O)cc1)c1ccc(OC(F)(F)F)cc1 | – | general toxicity | Sprague-Dawley rat | intravenous | MTD | 10 to 20 mg/kg
Cc1cc(NC2CCN(C(=O)OC3CCN(C(=O)/C=C/CN(C)C)C3)CC2)n2ncc(C(C)C)c2n1 (stereo not shown) | – | general toxicity | rat | oral, multiple doses, once daily | MTD | 6 mg/kg
O=C(O)c1cn(Cc2ccc(F)cc2)c2ccccc12 | UDP-glucuronosyltransferase 1A10 (UGT1A10, Homo sapiens, UniProt Q9HAW8) | enzyme activity, substrate | – | – | Km | 38 µM
C#C[C@]1(CO)O[C@@H](n2cnc3c(N)nc(F)nc32)C[C@@H]1O | – | general toxicity | rat | oral, multiple doses | NOAEL | ≥ 50 mg/kg/day
COc1c2ccoc2cc2oc(=O)ccc12 | WI-38 | cell growth or viability, WST-1 | – | 48 h | IC50 | 86.3 µM
O=C1N=C(N2CCCCN2)S/C1=C\c1ccc(F)cc1OC(=O)N1CCCC1 | – | general toxicity | Sprague-Dawley rat | oral, multiple doses | NOAEL | 2000 mg/kg/day
Cc1cc(C)nc(Nc2ncc(C(=O)NCCc3c(C)[nH]c4ccccc34)cn2)c1 | – | metabolic stability | dog, liver microsomes | 1 µM | half-life | 10 min
Cc1nc2ccccc2n(-c2ccc([N+](=O)[O-])cc2[N+](=O)[O-])c1=O | WI-38 | cell growth or viability, MTT | – | 48 h | CC50 | 61.2 µM
